# Source: paper PMC4710169 (Biomedical chromatography : BMC, 2014)
# Legend:
# tumor growth = conditions: 40 mg/kg intraperitoneal; ref: our previous studies; cited from earlier work
# mouse plasma proteins = test: Plasma protein binding by micro-ultrafiltration; assay type: in vitro ADME; conditions: 37°C, 1 h
# Summary of the method: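 Mouse plasma spiked at 324 and 3240 ng/mL and held at 37°C for 1 h; PBS used as control matrix. Micro-ultrafiltration by centrifugation at 2000g until dry. Filtrate (free, F) and unfiltered solution (total, T) each assayed in triplicate by HPLC, and filter-bound amount (X) also measured. Percent bound = [(T−F−X)/T]×100.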
# [1] = system: hepatic microsomal S9 fractions from CD2F1 mice; test: S9 metabolism in vitro; assay type: in vitro ADME; conditions: mouse S9, 60 min incubation, 37°C
# Summary of the method: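 Hepatic S9 fraction from CD2F1 mice, containing phase I and II enzymes and cofactors, incubated with compound. Compound added as a 3240 ng/mL DMSO solution (not final concentration) into cold 100 mM Tris, pH 7.4. Duplicate portions taken at 0, 15, 30, 45 and 60 min and analysed for intact compound by HPLC, against a no-S9 control.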
# [2] = Nonspecific binding to container surface; assay type: physicochemical, mouse
# Summary of the method: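 Sequential transfer test. Plasma or tissue homogenate spiked at 324 or 3240 ng/mL was poured, without a pipette, through four identical clean tubes in turn. Solution stood 5–20 min at room temperature in each donor tube for adsorption. 100 μL taken from each tube and measured by the same extraction and HPLC-DAD method.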
# [3] = Stock solution stability at room temperature; assay type: physicochemical; conditions: room temperature (25°C), 24 h; 324 and 3240 ng/mL
# Summary of the method: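 Stock solutions of analyte and internal standard, at 324 and 3240 ng/mL, tested fresh and after storage at 25°C. Tested at 6, 12 and 24 h after preparation, using the same extraction and C18 HPLC-DAD (295 nm) procedure.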
# [4] = assay type: in vivo, female nu/nu mice
# Summary of the method: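 Nude mice carrying subcutaneous MIAPaCa-2 xenografts (1 × 10^7 cells, left inguinal) were dosed once with 40 mg/kg i.p. when tumours reached 100 mg, n=3 per group. Vehicle was PEG400–EtOH–saline (57.1:14.3:28.6). Retro-orbital plasma and necropsy tissues taken at 0–24 h. Urine and feces collected over 24 h in metabolic cages. Tissues homogenized in PBS, methanol-extracted and measured by HPLC-DAD.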
# [5] = Homogenization stability in mouse tissues; assay type: in vitro ADME; conditions: homogenized
# Summary of the method: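 Compound at 324 and 3240 ng/mL injected into equal weights of blank mouse tissue, kept inside the organ. Tissue homogenized in two volumes (v/w) PBS on ice, extracted at once by methanol precipitation and analysed immediately. Analysis by C18 HPLC-DAD at 295 nm. Recovery given as percent of initial concentration.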
# Freeze–thaw stability = assay type: in vitro ADME
# Summary of the method: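 Samples at 324 and 3240 ng/mL, run in triplicate. Each cycle was 24 h at −20°C, then unassisted thawing at room temperature, then refreezing; three cycles in total. Samples then extracted with methanol (0.04% formic acid) on ice and analysed by reversed-phase HPLC-DAD at 295 nm. Final concentration expressed as percent of initial.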
# [6] = Bench-top stability in mouse plasma and tissue homogenates at 25°C; assay type: in vitro ADME; conditions: plasma and most tissue homogenates except for liver
# pancreatic cancer cells = conditions: ref: our previous studies; cited from earlier work
# [7] = Short- and long-term stability in mouse plasma; assay type: in vitro ADME; conditions: for compound remaining intact in mouse plasma: 4°C
# Summary of the method: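 Mouse plasma spiked at 324 and 3240 ng/mL, analysed in duplicate. Short-term storage at 37°C (2, 4, 6, 8, 12, 24 h) or 4°C (4, 8, 12, 24 h); long-term storage at −80°C for 2–8 weeks. Samples then methanol-extracted and analysed by HPLC-DAD. Results given as percent of freshly prepared samples.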
# [8] = female, nu/nu, mouse, plasma, intraperitoneal, 40 mg/kg
smiles,measurement,setting,value
"COc1ccc2[nH]c3c(-c4cccc5ccccc45)nccc3c2c1 [SP-141, 6-methoxy-1-(naphthalen-1-yl)-9H-pyrido[3,4-b]indole]",effect on tumor growth in vivo,tumor growth,suppresses the tumor growth
same,host toxicity in vivo,tumor growth,no significant host toxicity
same,bound to proteins in mouse plasma,mouse plasma proteins; 324 ng/mL,57.23%
same,bound to proteins in mouse plasma,mouse plasma proteins; 3240 ng/mL,62.61%
same,compound metabolized by phase II components,[1],18.8%
same,"Recovery (%) ± SD (%), nonspecific binding","[2]; Brain, 324 ng/mL",96.29 ± 2.54%
same,"Recovery (%) ± SD (%), nonspecific binding","[2]; Brain, 3240 ng/mL",100.58 ± 0.81%
same,"Recovery (%) ± SD (%), nonspecific binding","[2]; Heart, 324 ng/mL",100.41 ± 0.27%
same,"Recovery (%) ± SD (%), nonspecific binding","[2]; Heart, 3240 ng/mL",98.82 ± 0.38%
same,"Recovery (%) ± SD (%), nonspecific binding","[2]; Kidney, 324 ng/mL",99.88 ± 3.11%
same,"Recovery (%) ± SD (%), nonspecific binding","[2]; Kidney, 3240 ng/mL",97.13 ± 1.04%
same,"Recovery (%) ± SD (%), nonspecific binding","[2]; Liver, 324 ng/mL",104.91 ± 6.65%
same,"Recovery (%) ± SD (%), nonspecific binding","[2]; Liver, 3240 ng/mL",99.69 ± 1.38%
same,"Recovery (%) ± SD (%), nonspecific binding","[2]; Lungs, 324 ng/mL",96.64 ± 2.24%
same,"Recovery (%) ± SD (%), nonspecific binding","[2]; Lungs, 3240 ng/mL",99.99 ± 0.21%
same,"Recovery (%) ± SD (%), nonspecific binding","[2]; Muscle, 324 ng/mL",101.12 ± 2.33%
same,"Recovery (%) ± SD (%), nonspecific binding","[2]; Muscle, 3240 ng/mL",99.19 ± 1.01%
same,"Recovery (%) ± SD (%), nonspecific binding","[2]; Plasma, 324 ng/mL",98.95 ± 1.49%
same,"Recovery (%) ± SD (%), nonspecific binding","[2]; Plasma, 3240 ng/mL",100.49 ± 0.04%
same,"Recovery (%) ± SD (%), nonspecific binding","[2]; Spleen, 324 ng/mL",99.54 ± 2.10%
same,"Recovery (%) ± SD (%), nonspecific binding","[2]; Spleen, 3240 ng/mL",99.99 ± 0.22%
same,"Recovery (%) ± SD (%), nonspecific binding","[2]; Tumor, 324 ng/mL",96.84 ± 2.30%
same,"Recovery (%) ± SD (%), nonspecific binding","[2]; Tumor, 3240 ng/mL",99.20 ± 0.57%
same,stock solution stability,[3],unchanged
same,order of highest overall concentrations in tissues,[4]; 40 mg/kg i.p. single dose,spleen > lungs > liver > kidney > brain > tumor > muscle > heart
same,concentration in plasma,"[4]; 40 mg/kg i.p. single dose, 6 h",undetectable
same,detection in tumor tissue,"[4]; 40 mg/kg i.p., 24 h after administration, low concentrations",could be detected
same,excretion of parent compound in urine and feces,"[4]; 40 mg/kg i.p., 24 h collection, data not shown",minimally excreted
same,half-life in plasma,"[4]; 40 mg/kg i.p., tumor-bearing nude mice",short half-life
same,concentration at 10 min,[4]; [8],~3000 ng/mL
same,concentration at 4 h,[4]; [8],200 ng/mL
same,recovery at 324 ng/mL,[5]; blank brain tissue,91.3 ± 0.98%
same,recovery at 3240 ng/mL,[5]; blank brain tissue,101 ± 1.45%
same,recovery at 324 ng/mL,[5]; blank heart tissue,81.8 ± 4.47%
same,recovery at 3240 ng/mL,[5]; blank heart tissue,86.6 ± 1.39%
same,recovery at 324 ng/mL,[5]; blank kidney tissue,82.5 ± 2.6%
same,recovery at 3240 ng/mL,[5]; blank kidney tissue,87.8 ± 1.36%
same,recovery at 324 ng/mL,[5]; blank liver tissue,86.7 ± 1.36%
same,recovery at 3240 ng/mL,[5]; blank liver tissue,89.22 ± 0.77%
same,recovery at 324 ng/mL,[5]; blank lung tissue,89 ± 1.57%
same,recovery at 3240 ng/mL,[5]; blank lung tissue,93.3 ± 1.02%
same,recovery at 324 ng/mL,[5]; blank muscle tissue,97.18 ± 0.9%
same,recovery at 3240 ng/mL,[5]; blank muscle tissue,97.5 ± 1.47%
same,recovery at 324 ng/mL,[5]; blank spleen tissue,93 ± 5.2%
same,recovery at 3240 ng/mL,[5]; blank spleen tissue,99.7 ± 1.15%
same,recovery at 324 ng/mL,[5]; blank tumor tissue,99.61 ± 0.79%
same,recovery at 3240 ng/mL,[5]; blank tumor tissue,99.12 ± 0.19%
same,percentage of remaining concentration after three freeze–thaw cycles,Freeze–thaw stability; 324 ng/mL,98.24 ± 0.69%
same,percentage of remaining concentration after three freeze–thaw cycles,Freeze–thaw stability; 3240 ng/mL,97.44 ± 1.53%
same,bench-top stability,[6],relatively stable
same,effective level against pancreatic cancer cells in vitro,pancreatic cancer cells,submicromolar
same,compound remaining intact in mouse plasma,"[7]; 24 h, 324 ng/mL",95.9%
same,compound remaining intact in mouse plasma,"[7]; 24 h, 3240 ng/mL",94.3%
same,compound remaining in mouse plasma,"[7]; 37°C, 24 h, both 324 and 3240 ng/mL",more than 77%
same,compound remaining in mouse plasma,"[7]; −80°C, 8 weeks, 324 ng/mL",95.7%
same,compound remaining in mouse plasma,"[7]; −80°C, 8 weeks, 3240 ng/mL",98.7%
"COc1ccc2c(c1)[nH]c1c(-c3ccc4ccccc4c3)nccc12 [SP-157, 7-methoxy-1-(naphthalen-2-yl)-9H-pyrido[3,4-b]indole, reference compound]",stock solution stability,[3],unchanged
